Data reported in ChEMBL document CHEMBL1141852, “Two auronols from Pseudolarix amabilis” (1999).
≈ marks a conversion by molar mass, not a printed value. Calls of active or inactive are those of the source. The calls are words filed in the database; no cut-off is given here.

What was measured:
[1] = system: Candida albicans; test: Antimicrobial activity against Candida albicans; assay type: functional
In short: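 Broth microdilution in 96-well plates. Inoculum was a 24 h Candida albicans culture diluted in Sabouraud dextrose broth. Incubation was at 30 or 37 °C. MIC was taken as the lowest concentration giving at least 80% growth inhibition.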

[2] = system: Trichophyton mentagrophytes; test: Antimicrobial activity against Trichophyton mentagrophytes; assay type: functional
In short: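 Microdilution in 96-well plates. The Trichophyton mentagrophytes inoculum was spores scraped from fungal growth into Mycophil broth. Pure compounds were tested at final 50 down to 0.20 µg/mL in twofold steps. Incubation was at 30 or 37 °C. MIC was taken as the lowest concentration inhibiting at least 80% of growth.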

MIC [1] [µg/mL] | MIC [2] [µg/mL] | SMILES | MFC [1] [µg/mL] | Activity [2] | Activity [1]
 |  | C[C@@H]1[C@H](O)[C@@H](C)/C=C/C=C/C=C/C=C/C=C/C=C/C=C/[C@H](O[C@@H]2O[C@H](C)[C@@H](O)[C@H](N)[C@@H]2O)C[C@@H]2O[C@](O)(C[C@@H](O)C[C@@H](O)[C@H](O)CC[C@@H](O)C[C@@H](O)CC(=O)O[C@H]1C)C[C@H](O)[C@H]2C(=O)O [AMPHOTERICIN B] | 0.39 (≈ 0.422 µM) | inactive | 
3.12 (≈ 7.23 µM) |  | COC(=O)C1=CC[C@@]23CC[C@@H]([C@@](C)(/C=C/C=C(\C)C(=O)O)OC2=O)[C@@]3(OC(C)=O)CC1 [PSEUDOLARIC ACID B] | 6.25 (≈ 14.5 µM) |  | 
 |  | O=C1c2c(O)cc(O)cc2OC1(O)Cc1cc(O)c(O)c(O)c1 (configuration not stated) |  | inactive | inactive
 |  | CC(=O)O[C@]12CCC(C)=CC[C@]13CC[C@H]2[C@@](C)(/C=C/C=C(\C)C(=O)O[C@@H]1O[C@H](CO)[C@@H](O)[C@H](O)[C@H]1O)OC3=O |  | inactive | inactive
 |  | COc1c(O)cc(CC2(O)Oc3cc(O)cc(O)c3C2=O)cc1O (configuration not stated) |  | inactive | inactive
 |  | C/C(=C\C=C\[C@@]1(C)OC(=O)[C@]23CC=C(C(=O)O)CC[C@]2(O)[C@H]1CC3)C(=O)O |  | inactive | inactive
 |  | COC(=O)C1=CC[C@@]23CC[C@@H]([C@@](C)(/C=C/C=C(\C)C(=O)O[C@@H]4O[C@H](CO)[C@@H](O)[C@H](O)[C@H]4O)OC2=O)[C@@]3(OC(C)=O)CC1 |  | inactive | inactive
 |  | COC(=O)C1=CC[C@@]23CC[C@@H]([C@@](C)(/C=C/C=C(\C)C(=O)O)OC2=O)[C@@]3(O)CC1 |  | inactive | inactive
 | 50 (≈ 157 µM) | O=c1c(O)c(-c2cc(O)c(O)c(O)c2)oc2cc(O)cc(O)c12 [MYRICETIN] |  |  | 
